In brackets after ≈: the same amount, converted by molar mass. Activity calls are given as the source filed them. No cut-off for these calls is given here.
Legend:
[1] = system: Mycobacterium tuberculosis; test: Antitubercular activity against Mycobacterium tuberculosis H37Rv ATCC 27294 expressing the green fluorescence protein assessed as inhibition of bacterial growth by measuring GFP fluorescence incubated for 5 days by fluorescence based plate reader analysis; type: functional, organism-based; details: H37Rv ATCC 27294, 120 h
In short: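 H37Rv-GFP was grown 14 days in 7H9/OADC/Tween/glycerol/hygromycin, washed, and seeded at ~3×10^6 CFU/mL. Compounds were given as 10-point 2-fold series starting at 20 or 1 µM, in 1% DMSO final. Plates ran 5 days at 37°C, 5% CO2, with rifampicin 1 µg/mL as positive control. GFP fluorescence was read and IC50 taken from a 4-parameter sigmoid fit.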

[2] = system: Mycobacterium tuberculosis; test: Antitubercular activity against Mycobacterium tuberculosis H37Rv ATCC 27294 expressing the green fluorescence protein infected in mouse RAW264.7 cells assessed as inhibition of bacterial growth pre-infected with cell followed by compound addition and measured after 5 days by Hoechst 33342 staining based analysis; type: functional, organism-based; details: H37Rv ATCC 27294, RAW264.7, 120 h
In short: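 RAW 264.7 cells, passages 2-9, were infected with washed H37Rv-GFP at MOI 20 for 2 h at 37°C with shaking. Cells were washed and plated at 20,000/well over 2-fold compound dilutions for 5 days. Nuclei were stained with 5 µM Hoechst (final) and 3 fields/well imaged. Four parameters (cell count, bacterial area, area per infected cell, infected-cell ratio) were each fitted by 4-parameter sigmoid, and the IC50s averaged.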

[3] = Metabolic stability in human liver microsome assessed as phase I mediated metabolite formation by measuring half-life; type: ADME; details: microsomes
[4] = Metabolic stability in mouse liver microsome assessed as phase I mediated metabolite formation by measuring half-life; type: ADME; details: microsomes
[5] = Solubility of the compound at pH 7.4; type: physicochemical; details: buffer
[6] = Solubility of the compound at pH 2.1; type: physicochemical; details: buffer
[7] = Metabolic stability in human liver microsome assessed as phase II mediated metabolite formation by measuring half-life; type: ADME; details: microsomes
[8] = Metabolic stability in mouse liver microsome assessed as phase II mediated metabolite formation by measuring half-life; type: ADME; details: microsomes
[9] = Stability in human plasma measured after 4 hrs; type: ADME, cell-free; details: read-out: Stability
[10] = Stability in mouse plasma measured after 4 hrs; type: ADME, cell-free; details: read-out: Stability
[11] = Protein binding in human plasma; type: ADME, cell-free; details: read-out: PPB (converted)
[12] = Protein binding in mouse plasma; type: ADME, cell-free; details: read-out: PPB (converted)
[13] = Half-life in BALB/c mouse at 2 mg/kg, iv by LC-MS analysis; type: ADME, organism-based; details: in vivo
In short: (§1)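 Female BALB/c mice, 6-8 weeks old. Dosed i.v. at 2 or 3 mg/kg, or orally at 10 mg/kg. Vehicles varied by compound: DMSO/Captisol, DMSO/PEG400/SBE-b-CD, or DMSO/Cremophor EL/Captisol. Blood was held at 4°C within 1 h, then centrifuged at 3200 × g for 10 min at 4°C. Plasma was kept at 4°C, and compound levels were measured by LC-MS.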

[14] = Clearance in BALB/c mouse at 2 mg/kg, iv by LC-MS analysis; type: ADME, organism-based; details: in vivo; in short: as §1
[15] = Volume of distribution at steady state in BALB/c mouse at 2 mg/kg, iv by LC-MS analysis; type: ADME, organism-based; details: in vivo, read-out: Vdss; in short: as §1
[16] = Cmax in BALB/c mouse at 10 mg/kg, po by LC-MS analysis; type: ADME, organism-based; parameters: dose 10 mg/kg, route po; details: in vivo; in short: as §1
[17] = Stability in human plasma measured after 2 hrs; type: ADME, cell-free; details: read-out: Stability
[18] = Stability in mouse plasma measured after 2 hrs; type: ADME, cell-free; details: read-out: Stability
A549 = test: Cytotoxicity against human A549 cells assessed as inhibition of cell growth; type: functional, cell-based
[19] = Cytotoxicity against HEK293 cells assessed as inhibition of cell growth; type: toxicity, cell-based; details: human
HepG2 = test: Cytotoxicity against human HepG2 cells assessed as inhibition of cell growth; type: functional, cell-based
Jurkat = test: Cytotoxicity against human Jurkat cells assessed as inhibition of cell growth; type: functional, cell-based
[20] = Genotoxicity in Salmonella typhimurium TA98 by Ames mutagenicity test; type: toxicity; details: salmonella enterica subsp. enterica serovar typhimurium
[21] = Genotoxicity in Salmonella typhimurium TA100 by Ames mutagenicity test; type: toxicity; details: salmonella enterica subsp. enterica serovar typhimurium
[22] = Genotoxicity in Salmonella typhimurium TA98 in the presence of S9 fraction by Ames mutagenicity test; type: toxicity, subcellular; details: salmonella enterica subsp. enterica serovar typhimurium
[23] = Genotoxicity in Salmonella typhimurium TA100 in the presence of S9 fraction by Ames mutagenicity test; type: toxicity, subcellular; details: salmonella enterica subsp. enterica serovar typhimurium
[24] = Half-life in BALB/c mouse at 3 mg/kg, iv by LC-MS analysis; type: ADME, organism-based; details: in vivo; in short: as §1
[25] = Clearance in BALB/c mouse at 3 mg/kg, iv by LC-MS analysis; type: ADME, organism-based; details: in vivo; in short: as §1
[26] = Volume of distribution at steady state in BALB/c mouse at 3 mg/kg, iv by LC-MS analysis; type: ADME, organism-based; details: in vivo, read-out: Vdss; in short: as §1
[27] = Half-life in BALB/c mouse at 10 mg/kg, po by LC-MS analysis; type: ADME, organism-based; details: in vivo; in short: as §1
[28] = AUClast in BALB/c mouse at 10 mg/kg, po by LC-MS analysis; type: ADME, organism-based; parameters: dose 10 mg/kg, route po; details: in vivo; in short: as §1
[29] = Oral bioavailability in BALB/c mouse at 10 mg/kg by LC-MS analysis; type: ADME, organism-based; details: in vivo; in short: as §1
[30] = Drug concentration in BALB/c mouse plasma at 10 mg/kg, po by LC-MS analysis; type: ADME, organism-based; details: in vivo; in short: as §1
[31] = Drug concentration in BALB/c mouse lung at 10 mg/kg, po by LC-MS analysis; type: ADME, organism-based; details: in vivo; in short: as §1
[32] = Ratio of drug concentration in lung to plasma in BALB/c mouse at 10 mg/kg, po by LC-MS analysis; type: ADME, organism-based; in short: as §1
[33] = Tmax in BALB/c mouse at 10 mg/kg, po by LC-MS analysis; type: ADME, organism-based; details: in vivo; in short: as §1
[34] = system: Mycobacterium tuberculosis; test: Antibacterial activity against Mycobacterium tuberculosis H37Rv ATCC 27294 infected in BALB/c mouse assessed as reduction in CFU in lungs at 50 mg/kg, po administered five times a week for 28 days; type: functional, organism-based; details: time 28.0 day
In short: (§2)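 Female BALB/c mice, 6-8 weeks old, were infected intranasally with ~300-600 CFU H37Rv, 5 mice per group. Oral gavage began at day 21, 5 days/week for 4 weeks. Lungs were taken a day after the last dose, homogenized in PBS, serially diluted and plated in duplicate on 7H11-OADC agar for 2-5 weeks at 37°C. Detection limit ~2.3 logs. Bonferroni test against vehicle-treated mice.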

[35] = system: Mycobacterium tuberculosis; test: Antibacterial activity against Mycobacterium tuberculosis H37Rv ATCC 27294 infected in BALB/c mouse assessed as reduction in CFU in lungs at 20 mg/kg, po administered five times a week for 28 days; type: functional, organism-based; details: time 28.0 day; in short: as §2
[36] = system: Mycobacterium tuberculosis; test: Antibacterial activity against Mycobacterium tuberculosis H37Rv ATCC 27294 infected in BALB/c mouse assessed as reduction in bacterial burden in lungs at 100 mg/kg, po administered five times a week for 28 days; type: functional; details: time 28 day; in short: as §2
[37] = system: Mycobacterium tuberculosis; test: Antibacterial activity against Mycobacterium tuberculosis H37Rv ATCC 27294 infected in BALB/c mouse assessed as decrease in number of CFU in lungs at 100 mg/kg, po administered five times a week for 28 days; type: functional; details: time 28 day; in short: as §2

O=C(Nc1ccc(-c2ccc(F)nc2)cc1)c1cc2sc(NCCN3CCOCC3)nc2s1
IC50 [1]: 610 nM | IC50 [2]: 100 nM | t1/2 [3]: 0.418 h | t1/2 [4]: 0.76 h | solubility [5]: 1.1 µg/mL (≈ 2.27 µM) | solubility [6]: 1.5 µg/mL (≈ 3.1 µM)

Cc1nc2cc(NC(=O)c3cc4sc(N5CCOCC5)nc4s3)ccc2o1
IC50 [1]: 420 nM | IC50 [2]: 200 nM | t1/2 [3]: > 1 h | t1/2 [4]: > 1 h | solubility [5]: 0.82 µg/mL (≈ 2.05 µM) | solubility [6]: 5.3 µg/mL (≈ 13.2 µM) | t1/2 [7]: > 1 h | t1/2 [8]: > 1 h | remaining at 4 h [9]: 86.8% | remaining at 4 h [10]: 74.7% | fraction unbound [11]: 0.012 | fraction unbound [12]: 0.001 | half-life [13]: 0.33 h | clearance [14]: 121 mL/min/kg | Vd [15]: 0.626 L/kg | Cmax [16]: 313 ng/mL

O=C(Nc1ccc(-c2ccc(F)cn2)cc1)c1cc2sc(NCCN3CCOCC3)nc2s1
IC50 [1]: 760 nM | IC50 [2]: 190 nM | t1/2 [3]: > 1 h | t1/2 [4]: 0.758 h | solubility [5]: 0.76 µg/mL (≈ 1.57 µM) | solubility [6]: 43.6 µg/mL (≈ 90.2 µM) | t1/2 [7]: > 1 h | t1/2 [8]: > 1 h | remaining at 2 h [17]: 98.2% | remaining at 2 h [18]: > 100% | fraction unbound [11]: 0.002 | fraction unbound [12]: 0.002 | IC50 (A549): > 50000 nM | IC50 [19]: > 50000 nM | IC50 (HepG2): > 50000 nM | IC50 (Jurkat): > 50000 nM | Activity [20]: Non-Toxic | Activity [21]: Non-Toxic | Activity [22]: Non-Toxic | Activity [23]: Non-Toxic | half-life [24]: 1.2 h | clearance [25]: 14.9 mL/min/kg | Vd [26]: 1.52 L/kg | half-life [27]: 2.3 h | Cmax [16]: 2940 ng/mL | AUC(0-t) [28]: 10400 ng·h/mL | bioavailability [29]: 102% | Cp [30]: 3380 ng/mL | Ct [31]: 16180 ng/mL | Kp [32]: 4.8 | Tmax [33]: 1 h | Activity [34]: Active | Activity [35]: inactive | log(activity) [36]: 4 | Activity [37]: 2.7 log10CFU

Cc1nc2cc(NC(=O)c3cc4sc(N5CCC(O)CC5)nc4s3)ccc2o1
IC50 [1]: 640 nM | IC50 [2]: 460 nM | t1/2 [3]: > 1 h | t1/2 [4]: > 1 h | solubility [5]: 2.4 µg/mL (≈ 5.79 µM) | solubility [6]: 9.7 µg/mL (≈ 23.4 µM)

COc1ccc(-c2ccc(NC(=O)c3cc4sc(NCCN5CCOCC5)nc4s3)cc2)nc1
IC50 [1]: 1350 nM | IC50 [2]: 190 nM | t1/2 [3]: < 0.5 h | t1/2 [4]: < 0.5 h | solubility [5]: 0.2 µg/mL (≈ 0.404 µM) | solubility [6]: > 50 µg/mL

Reference: ChEMBL document CHEMBL5223075, “Discovery of thienothiazolocarboxamide analogues as novel anti-tubercular agent” (Bioorg Med Chem, 2020)
